Experiments:
[1] = Inhibition of HCV1b NS5B polymerase; design: species or system Hepatitis C virus subtype 1b
[2] = AUC (0 to 6 hrs) in Sprague-Dawley rat at 10 mg/kg, po; type: ADME, organism-based; design: time < 6 hr, dose 10 mg/kg, route oral; details: plasma
In short: (§1)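 Sprague Dawley rats received esters orally at 10 mg/kg in 0.4% methylcellulose, given as trifluoroacetate salts. Plasma levels of both the intact ester prodrug and the acid metabolite were measured. AUC was integrated over 0–6 h after dosing.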

[3] = test system: Hepatitis C virus; experiment: Antiviral activity against HCV1b assessed as inhibition of viral replication; type: functional, organism-based, Hepacivirus hominis; details: genotype 1b
In short: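 In the cell-based HCV replicon assay, viral RNA levels were measured. EC50 is the concentration giving a 50% reduction in replicon RNA.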

[4] = test system: Rattus norvegicus; experiment: Prodrug conversion in Sprague-Dawley rat assessed as AUC (0 to 24 hrs) of 6-((2-Aminoquinolin-4-yl)methyl)-4-fluoro-8-(2-oxo-1,2-dihydropyridin-3-yl)-6H-furo[2,3-e]indole-7-carboxylic acid level at 10 mg/kg, po; type: ADME, organism-based; design: time < 24 hr, dose 10 mg/kg, route oral; details: in vivo
In short: (§2)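 Dimethylaminoethyl ester prodrugs were dosed orally to rats at 10 mg/kg in 0.4% methylcellulose.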

[5] = test system: Cynomolgus monkey; experiment: Prodrug conversion in cynomolgus monkey assessed as AUC (0 to 24 hrs) of 6-((2-Aminoquinolin-4-yl)methyl)-4-fluoro-8-(2-oxo-1,2-dihydropyridin-3-yl)-6H-furo[2,3-e]indole-7-carboxylic acid level at 3 mg/kg, po; type: ADME, organism-based, Macaca fascicularis; design: time < 24 hr, dose 3 mg/kg, route oral; details: in vivo
[6] = AUC (0 to 6 hrs) in cynomolgus monkey at 3 mg/kg, po; type: ADME, organism-based, Macaca fascicularis; design: time < 6 hr, dose 3 mg/kg, route oral; details: plasma
[7] = test system: Rattus norvegicus; experiment: Prodrug conversion in Sprague-Dawley rat assessed as AUC (0 to 6 hrs) of parent compound level at 10 mg/kg, po; type: ADME, organism-based; design: time < 6 hr, dose 10 mg/kg, route oral; details: in vivo; in short: as §1
[8] = test system: Rattus norvegicus; experiment: Prodrug conversion in Sprague-Dawley rat assessed as AUC (0 to 6 hrs) of 6-((6-Chloro-1H-benzo[d]imidazol-5-yl)methyl)-4-fluoro-8-(2-oxo-1,2-dihydropyridin-3-yl)-6H-furo[2,3-e]indole-7-carboxylic acid level at 10 mg/kg, po; type: ADME, organism-based; design: time < 6 hr, dose 10 mg/kg, route oral; details: in vivo; in short: as §1
[9] = test system: Cynomolgus monkey; experiment: Prodrug conversion in cynomolgus monkey assessed as AUC (0 to 24 hrs) of 6-((6-Chloro-1H-benzo[d]imidazol-5-yl)methyl)-4-fluoro-8-(2-oxo-1,2-dihydropyridin-3-yl)-6H-furo[2,3-e]indole-7-carboxylic acid level at 3 mg/kg, po; type: ADME, organism-based, Macaca fascicularis; design: time < 24 hr, dose 3 mg/kg, route oral; details: in vivo
[10] = test system: Rattus norvegicus; experiment: Prodrug conversion in Sprague-Dawley rat assessed as AUC (0 to 24 hrs) of 6-((6-Chloro-1H-benzo[d]imidazol-5-yl)methyl)-4-fluoro-8-(2-oxo-1,2-dihydropyridin-3-yl)-6H-furo[2,3-e]indole-7-carboxylic acid level at 10 mg/kg, po; type: ADME, organism-based; design: time < 24 hr, dose 10 mg/kg, route oral; details: in vivo; in short: as §2
[11] = test system: Cynomolgus monkey; experiment: Prodrug conversion in cynomolgus monkey assessed as AUC (0 to 24 hrs) of 4-Fluoro-6-((6-fluoro-1H-indazol-5-yl)methyl)-8-(2-oxo-1,2-dihydropyridin-3-yl)-6H-furo[2,3-e]indole-7-carboxylic acid level at 3 mg/kg, po; type: ADME, organism-based, Macaca fascicularis; design: time < 24 hr, dose 3 mg/kg, route oral; details: in vivo
[12] = test system: Rattus norvegicus; experiment: Prodrug conversion in Sprague-Dawley rat assessed as AUC (0 to 24 hrs) of 4-Fluoro-6-((6-fluoro-1H-indazol-5-yl)methyl)-8-(2-oxo-1,2-dihydropyridin-3-yl)-6H-furo[2,3-e]indole-7-carboxylic acid level at 10 mg/kg, po; type: ADME, organism-based; design: time < 24 hr, dose 10 mg/kg, route oral; details: in vivo; in short: as §2
[13] = test system: Liver microsome; experiment: Metabolic stability in human liver microsomes assessed as glutathione adduct formation; type: ADME
[14] = test system: Liver microsome; experiment: Metabolic stability in human liver microsomes assessed as oxidation; type: ADME

| Structure (SMILES) | IC50 [1] [nM] | AUC(0-t) at 6 h [2] [µM·h] | EC50 [3] [nM] | further results |
| --- | --- | --- | --- | --- |
| O=C(O)c1c(-c2ccc[nH]c2=O)c2c3occc3c(F)cc2n1Cc1cc2[nH]cnc2cc1Cl | 6 | 1.2 | 8 | – |
| COCCOC(=O)c1c(-c2ccc[nH]c2=O)c2c3occc3c(F)cc2n1Cc1cc2[nH]cnc2cc1Cl | – | – | – | AUC [7]: 0.2 µM·h; AUC [8]: 1.1 µM·h |
| CN(C)CCOC(=O)c1c(-c2ccc[nH]c2=O)c2c3occc3c(F)cc2n1Cc1cc2[nH]cnc2cc1Cl.O=C(O)C(F)(F)F | – | – | 13 | AUC [9]: 14 µM·h; AUC [7]: 0.5 µM·h; AUC [10]: 208 µM·h; AUC [8]: 32.5 µM·h |
| O=C(O)c1c(-c2ccc[nH]c2=O)c2c3occc3c(F)cc2n1Cc1ccc2nc[nH]c2c1 | 5 | 9.3 | 30 | – |
| Cn1nc(N)c2cc(Cn3c(C(=O)O)c(-c4ccc[nH]c4=O)c4c5occc5c(F)cc43)c(F)cc21 | 6 | 7.2 | 20 | – |
| CN(C)CCCOC(=O)c1c(-c2ccc[nH]c2=O)c2c3occc3c(F)cc2n1Cc1cc2[nH]cnc2cc1Cl.O=C(O)C(F)(F)F | – | – | – | AUC [7]: 9.1 µM·h; AUC [8]: 0.7 µM·h |
| O=C(O)c1c(-c2ccc[nH]c2=O)c2c3occc3c(F)cc2n1Cc1cc(F)ccc1F | 2 | – | – | Stability [13]: Stable; Stability [14]: Stable; EC90 [3]: 90 nM |
| CC(OC(=O)c1c(-c2ccc[nH]c2=O)c2c3occc3c(F)cc2n1Cc1cc2[nH]cnc2cc1Cl)c1ccccc1 (stereo not drawn) | – | – | – | AUC [7]: 0.3 µM·h; AUC [8]: 0.2 µM·h |

Continued by falling EC50 [3], values first:

| IC50 [1] [nM] | AUC(0-t) at 6 h [2] [µM·h] | EC50 [3] [nM] | Structure (SMILES) | further results |
| --- | --- | --- | --- | --- |
| – | – | 7 | CN(C)CCOC(=O)c1c(-c2ccc[nH]c2=O)c2c3occc3c(F)cc2n1Cc1cc(N)nc2ccccc12.O=C(O)C(F)(F)F | AUC [4]: 651 µM·h; AUC [5]: 17 µM·h |
| 3 | 7.7 | 7 | O=C(O)c1c(-c2ccc[nH]c2=O)c2c3occc3c(F)cc2n1Cc1cc2[nH]cnc2cc1F | – |
| – | – | 6 | CN(C)CCOC(=O)c1c(-c2ccc[nH]c2=O)c2c3occc3c(F)cc2n1Cc1cc2cn[nH]c2cc1F.O=C(O)C(F)(F)F | AUC [11]: 33 µM·h; AUC [12]: 222 µM·h |
| 3 | 9.3 | 4 | O=C(O)c1c(-c2ccc[nH]c2=O)c2c3occc3c(F)cc2n1Cc1cc2cn[nH]c2cc1F | AUC(0-t) at 6 h [6]: 1 µM·h |
| 4 | 2.1 | 3 | Nc1n[nH]c2cc(F)c(Cn3c(C(=O)O)c(-c4ccc[nH]c4=O)c4c5occc5c(F)cc43)cc12 | – |
| 3 | 2.1 | 2 | Cc1cc2[nH]ncc2cc1Cn1c(C(=O)O)c(-c2ccc[nH]c2=O)c2c3occc3c(F)cc21 | – |
